Data taken from PubChem BioAssay.
The source made the active and inactive calls.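 The calls were made as follows, unless noted: active = viability at or below 30% in both replicate assays; inconclusive = viability at or below 30% in just one of the two assays; inactive = the rest.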

Columns and labels:
[1] = HUVEC growth inhibition – cell-based, human, primary screen (AID 575); conditions: HUVEC proliferation, CellTiter-Glo luminescence, 72 h; at 10 µM; stronger effect = lower value;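 also: 100% = median of untreated cell wells with 0.1% DMSO on each plate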
In short: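 Timing: 72 h treatment at 37 °C; material: HUVEC primary cells; technique: CellTiter-Glo luminescence measuring cellular ATP; controls: vehicle and MePR control wells; measure: percent of median DMSO-control luminescence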

[2] = growth inhibitors of H69AR lung tumor, primary screen, human, duplicate replicates (AID 580;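 active = viability at or under a set limit in both replicates, limit being median viability minus 3 SD, cut at about 48% in these data, passing the limit was not always enough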;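 also: 100% = mean luminescence of untreated wells and 0% = no signal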); conditions: H69AR lung tumor cells viability, ATP luminescence, 72 h; at 10 µM; stronger effect = lower value
[3] = reversal of MRP1-mediated doxorubicin resistance, pilot screen, H69AR cells, doxorubicin co-treatment (AID 601;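 active = viability loss from added drug above about 55%, and viability with drug at most 40%, in both replicates, limit read from the data, passing the limit was not always enough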); conditions: CellTiter-Glo, 72 h, at 10 µM; for differential viability (reversal): stronger effect = higher value
[4] = 384-well plate pilot, post-Golgi transport modulator project, inhibition of yeast transport mutant growth (AID 636; in the data active = inhibition above about 31%); conditions: absorbance 615 nm, about 18 h, stronger effect = higher value
[5] = growth suppression of yeast trafficking mutant, preliminary HTS, modulators of trafficking downstream of Golgi apparatus project, 1536-format plate, OD 615 nm (AID 637; in the data active = inhibition above about 30%); conditions: yeast transport mutant growth, absorbance 615 nm, 18 h; stronger effect = higher value
[6] = H69AR cells + 2 uM doxorubicin, measured here: viability with 2 uM doxorubicin, stronger effect = lower value
[7] = H69AR cells, compound alone cytotoxicity

Row | Compound | viability [1] | viability [2] | differential viability (reversal) ([3]; H69AR cells + 2 uM doxorubicin) | viability [3, 6] [%] | viability [3, 7] [%] | inhibition [4] | inhibition [5]
1 | Oc1ccc(-c2onc(C(F)(F)F)c2-c2cscn2)c(O)c1 | 108% (inactive) | 103% (inactive) | 5.71% (inactive) | 97.3 | 103 | -2.99% (inactive) | 4.92% (inactive)
2 | CCc1c(C)nc(N2CCN(Cc3ccccc3)CC2)[nH]c1=O | 115% (inactive) | 103% (inactive) | 18.8% (inactive) | 84.6 | 103 | -0.53% (inactive) | 0.32% (inactive)
3 | COc1ccc(-c2coc3c(CN4CCCCC4)c(O)c(CN4CCCCC4)c(O)c3c2=O)cc1 | 76.7% (inactive) | 1.48% (active) | -0.025% (inactive) | 1.5 | 1.48 | 0% (inactive) | 6.19% (inactive)
4 | COc1ccc(OC)c(NC(=O)Cc2coc3ccc(C)cc23)c1 | 76.7% (inactive) | 82.1% (inactive) | 3.86% (inactive) | 78.3 | 82.1 | -6.05% (inactive) | 0.48% (inactive)
5 | CC(=O)OC(C(=O)NCc1ccco1)c1cccnc1 (stereo not given) | 104% (inactive) | 87% (inactive) | 3.39% (inactive) | 83.6 | 87 | -2.08% (inactive) | 2.86% (inactive)
6 | COCCCNC(=O)CC(NS(=O)(=O)c1ccc(Cl)cc1)c1ccco1 (stereo not given) | 106% (inactive) | 87.5% (inactive) | 2.94% (inactive) | 84.6 | 87.5 | -0.91% (inactive) | -3.02% (inactive)
7 | C=CCC(Nc1ccco1)c1ccccc1 (stereo not given) | 95.8% (inactive) | 102% (inactive) | 14.1% (inactive) | 87.8 | 102 | -3.55% (inactive) | -0.32% (inactive)
8 | COCCN(CC(=O)Nc1ccccc1C)S(=O)(=O)c1ccc(S(=O)(=O)N2CCCC2)cc1 | 101% (inactive) | 95.7% (inactive) | 4.26% (inactive) | 91.5 | 95.7 | -7.2% (inactive) | 4.13% (inactive)
9 | Cc1ccc(S(=O)(=O)N(C)CC(=O)NC2CC(C)(C)NC(C)(C)C2)cc1 | 93.1% (inactive) | 96.2% (inactive) | 8.25% (inactive) | 88 | 96.2 | -1.04% (inactive) | 0.32% (inactive)
10 | COc1ccc(CN2C(=O)C(O)(CC(=O)c3c(C)n[nH]c3C)c3ccccc32)cc1OC (stereo not given) | 105% (inactive) | 95.4% (inactive) | 3.36% (inactive) | 92 | 95.4 | -0.53% (inactive) | -4.44% (inactive)
11 | CON(C)c1nc(Oc2ccc(=O)[nH]n2)nc(N(C)C)n1 | 87.6% (inactive) | 97.9% (inactive) | 11.8% (inactive) | 86.2 | 97.9 | -4.4% (inactive) | 4.44% (inactive)
12 | O=C(CCC(=O)N1CCN(S(=O)(=O)c2ccccc2)CC1)c1cccs1 | 102% (inactive) | 90.9% (inactive) | 4.42% (inactive) | 86.5 | 90.9 | -5.32% (inactive) | -3.33% (inactive)
13 | O=C(CN1C(=O)COc2ccccc21)NCCCN1CCN(Cc2ccccc2)CC1 | 98.5% (inactive) | 87.3% (inactive) | 2.35% (inactive) | 85 | 87.3 | 3.51% (inactive) | 22.4% (inactive)
14 | O=C(COC(=O)c1ccc(NS(=O)(=O)c2ccc3c(c2)OCCO3)cc1)NCC1CCCO1 (stereo not given) | 104% (inactive) | 107% (inactive) | 11.2% (inactive) | 95.8 | 107 | -1.69% (inactive) | -7.78% (inactive)
15 | O=c1c2ccc(-c3nnc4n3-c3ccccc3SC4)cc2nc2n1CCCCC2 | 94.9% (inactive) | 94.4% (inactive) | 8.88% (inactive) | 85.5 | 94.4 | -5.33% (inactive) | 6.83% (inactive)
16 | CCCCNC(=O)OC(C)CNC(=O)Oc1cccc(C)c1 (stereo not given) | 75.7% (inactive) | 93.8% (inactive) | 1.64% (inactive) | 92.2 | 93.8 | -4.08% (inactive) | 3.49% (inactive)
17 | O=S(=O)(c1ccccc1)N1CCSC1c1ccco1 (stereo not given) | 83.6% (inactive) | 72.2% (inactive) | -15.6% (inactive) | 87.9 | 72.2 | -0.13% (inactive) | 5.56% (inactive)
18 | CCOC(=O)c1c(COC(=O)c2ccco2)nc2ccccc2[n+]1[O-] | 90.3% (inactive) | 87.2% (inactive) | 2.55% (inactive) | 84.6 | 87.2 | -5.73% (inactive) | 3.97% (inactive)
19 | COc1ccccc1CNC(=O)C1CCN(S(=O)(=O)N2CCCCC2)CC1 | 83.4% (inactive) | 81.7% (inactive) | 1.51% (inactive) | 80.2 | 81.7 | -1.97% (inactive) | 3.81% (inactive)
20 | O=C(NCc1ccco1)c1cccc(-c2nnc(-c3ccccc3)o2)c1 | 59.4% (inactive) | 85.8% (inactive) | 5.49% (inactive) | 80.3 | 85.8 | -4.8% (inactive) | 2.86% (inactive)

Row | Compound | viability [1] | viability [2] | differential viability (reversal) ([3]; H69AR cells + 2 uM doxorubicin) | viability [3, 6] [%] | viability [3, 7] [%] | inhibition [4] | inhibition [5]
21 | CN(c1ccccc1)S(=O)(=O)c1cc(C(=O)N2CCN(c3ccccn3)CC2)ccc1Cl | 45.3% (inactive) | 88.5% (inactive) | 10.1% (inactive) | 78.4 | 88.5 | 0.39% (inactive) | 2.22% (inactive)
22 | CCC1(CC)C(=O)N(C)C(=O)NC1=NCc1ccccc1 | 110% (inactive) | 93.1% (inactive) | -1.67% (inactive) | 94.7 | 93.1 | -7.07% (inactive) | 3.02% (inactive)
23 | COc1cc(NS(=O)(=O)c2cccc3nsnc23)c(C(=O)O)cc1OC | 102% (inactive) | 102% (inactive) | 8.71% (inactive) | 93.4 | 102 | -1.43% (inactive) | -1.9% (inactive)
24 | CCOC(=O)c1nnn(-c2nonc2NC(C)=O)c1C | 91.7% (inactive) | 98.2% (inactive) | 1.68% (inactive) | 96.5 | 98.2 | -0.65% (inactive) | -4.13% (inactive)
25 | O=C1CC(C(=O)Nc2ccccc2)C2(CCCC2)O1 (stereo not given) | 98.4% (inactive) | 93.9% (inactive) | 3.1% (inactive) | 90.8 | 93.9 | -2.6% (inactive) | -2.38% (inactive)
26 | COc1ccc(S(=O)(=O)NCc2ccco2)cc1-c1nnc2c3ccccc3c(C)nn12 | 88.1% (inactive) | 83.9% (inactive) | -10.3% (inactive) | 94.2 | 83.9 | -5.92% (inactive) | 7.14% (inactive)
27 | CC1(c2ccncc2)Nc2ccccc2-c2nc3ccccc3n21 (stereo not given) | 92.4% (inactive) | 99.2% (inactive) | -2.33% (inactive) | 101 | 99.2 | -1.45% (inactive) | -0.95% (inactive)
28 | Cc1onc(-c2c(Cl)cccc2Cl)c1C(=O)NCCCN1CCOCC1 | 108% (inactive) | 100% (inactive) | -1.13% (inactive) | 101 | 100 | -2.5% (inactive) | -2.22% (inactive)
29 | O=C(NCc1nc2ccccc2[nH]1)c1ccco1 | 106% (inactive) | 90.7% (inactive) | 7.09% (inactive) | 83.7 | 90.7 | -4.13% (inactive) | -1.9% (inactive)
30 | O=S1(=O)C=C(Sc2nnc(-c3ccccc3)o2)c2ccccc21 | 42.9% (inactive) | 1.65% (active) | 0.375% (inactive) | 1.27 | 1.65 | 57% (active) | 95.8% (active)
31 | CCn1c(Cc2ccccc2)nnc1SCC(=O)Nc1ccc(N2CCOCC2)c(Cl)c1 | 101% (inactive) | 93.8% (inactive) | -8.62% (inactive) | 102 | 93.8 | -4.67% (inactive) | 3.02% (inactive)
32 | COCC(C)NC(=O)CCS(=O)(=O)c1nc(-c2ccc(OC)cc2)cc(C(F)(F)F)n1 (stereo not given) | 8.82% (active) | 23.7% (active) | -11.7% (inactive) | 35.3 | 23.7 | -7.87% (inactive) | -0.63% (inactive)
33 | O=C(CCCN1C(=O)c2ccccc2C1=O)NCc1cccnc1 | 95.9% (inactive) | 94.2% (inactive) | 2.95% (inactive) | 91.3 | 94.2 | -2.13% (inactive) | -3.49% (inactive)
34 | CC1(c2ccc(OC(F)F)cc2)NC(=O)N(CC(=O)Nc2ccc3c(c2)OCO3)C1=O (stereo not given) | 81.6% (inactive) | 91.7% (inactive) | -2.95% (inactive) | 94.7 | 91.7 | -5.71% (inactive) | -3.65% (inactive)
35 | FC(F)(F)c1cc(-c2ccco2)nc(-n2nnc3ccccc32)n1 | 59.5% (inactive) | 79.8% (inactive) | 1.45% (inactive) | 78.3 | 79.8 | -0.91% (inactive) | 0.32% (inactive)
36 | Nc1nc(CN2CCOCC2)cs1 | 101% (inactive) | 100% (inactive) | 3.83% (inactive) | 96.1 | 100 | -1.69% (inactive) | 0.95% (inactive)
37 | Cc1cc(C)n(-c2nc(C)nc3c2cnn3-c2ccccc2)n1 | 87.4% (inactive) | 87.3% (inactive) | -1.5% (inactive) | 88.8 | 87.3 | -3.77% (inactive) | 6.19% (inactive)
38 | COc1cccc(NC(=O)C2CCN(c3ncccn3)CC2)c1 | 90% (inactive) | 94% (inactive) | -2.54% (inactive) | 96.6 | 94 | -6.4% (inactive) | -12.5% (inactive)
39 | CC1CCN(C(=O)CSc2nnc(-c3cccnc3)n2C2CCCCC2)CC1 | 112% (inactive) | 97.5% (inactive) | -3.36% (inactive) | 101 | 97.5 | -2.76% (inactive) | 0.16% (inactive)
40 | CCCN(CCC)CCNS(=O)(=O)c1ccc2c(c1)oc(=O)n2C | 97.1% (inactive) | 105% (inactive) | 12.9% (inactive) | 92.5 | 105 | -2.27% (inactive) | -2.06% (inactive)
